# From ChEMBL document CHEMBL3399974, “Discovery and SAR of novel series of imidazopyrimidinones and dihydroimidazopyrimidinones as positive allosteric modulators of the metabotropic glutamate receptor 5 (mGlu5)” (Bioorg Med Chem Lett, 2015)
# Assays:
# [1] = target: Metabotropic glutamate receptor 5 (Rattus norvegicus) (UniProt P31424); test: Negative allosteric modulation at rat mGluR5 expressed in HEK293 cells by calcium mobilization assay relative to glutamate; conditions: 30 uM
# [2] = target: T1, Metabotropic glutamate receptor 5 (Rattus norvegicus, UniProt P31424); test: Negative allosteric modulation at rat mGluR5 expressed in HEK293 cells by calcium mobilization assay; assay type: functional, cell-based
# T1 sequence (P31424 whole entry): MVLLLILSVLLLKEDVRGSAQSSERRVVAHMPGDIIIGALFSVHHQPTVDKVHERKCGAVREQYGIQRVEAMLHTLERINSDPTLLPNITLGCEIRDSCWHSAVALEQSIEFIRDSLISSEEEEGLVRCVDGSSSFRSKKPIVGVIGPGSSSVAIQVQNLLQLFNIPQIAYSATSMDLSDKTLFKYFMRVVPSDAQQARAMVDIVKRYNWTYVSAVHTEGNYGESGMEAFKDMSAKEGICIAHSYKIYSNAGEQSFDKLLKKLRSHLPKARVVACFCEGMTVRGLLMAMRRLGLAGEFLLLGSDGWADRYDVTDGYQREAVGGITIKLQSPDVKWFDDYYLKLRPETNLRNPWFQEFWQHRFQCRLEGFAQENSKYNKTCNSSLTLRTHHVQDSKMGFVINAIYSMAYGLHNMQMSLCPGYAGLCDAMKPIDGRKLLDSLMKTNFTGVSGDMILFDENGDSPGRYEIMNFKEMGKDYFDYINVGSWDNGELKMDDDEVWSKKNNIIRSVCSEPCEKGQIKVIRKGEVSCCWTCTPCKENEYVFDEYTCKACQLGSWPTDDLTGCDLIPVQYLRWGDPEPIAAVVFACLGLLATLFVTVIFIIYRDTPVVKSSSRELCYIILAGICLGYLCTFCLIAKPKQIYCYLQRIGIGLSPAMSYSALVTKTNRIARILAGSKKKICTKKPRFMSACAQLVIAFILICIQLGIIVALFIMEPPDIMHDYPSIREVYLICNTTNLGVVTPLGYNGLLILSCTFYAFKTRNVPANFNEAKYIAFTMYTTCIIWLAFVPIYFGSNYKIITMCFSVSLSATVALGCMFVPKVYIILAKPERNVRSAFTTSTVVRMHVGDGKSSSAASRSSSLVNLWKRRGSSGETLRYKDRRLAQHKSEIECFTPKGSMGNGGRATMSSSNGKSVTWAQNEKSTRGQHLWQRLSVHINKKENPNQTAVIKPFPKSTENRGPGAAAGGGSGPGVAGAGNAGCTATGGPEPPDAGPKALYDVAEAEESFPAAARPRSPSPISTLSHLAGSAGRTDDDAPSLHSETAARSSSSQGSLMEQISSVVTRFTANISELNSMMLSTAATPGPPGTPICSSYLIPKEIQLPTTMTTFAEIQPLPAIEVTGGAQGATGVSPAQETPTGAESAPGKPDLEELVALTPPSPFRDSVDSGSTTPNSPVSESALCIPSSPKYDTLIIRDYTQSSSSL
# How it was run: (§1)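 HEK293 cells stably expressing rat mGlu5 were run in a 'triple add' calcium mobilization assay that detects agonism, PAM and NAM activity together. Response amplitude was expressed as % of the maximal response to 100 µM glutamate. Values are the mean of three or more independent determinations.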
# [3] = target: T1, Metabotropic glutamate receptor 5; test: Positive allosteric modulation at rat mGluR5 expressed in HEK293 cells by calcium mobilization assay; assay type: functional, cell-based
# How it was run: as §1
# [4] = target: Metabotropic glutamate receptor 5 (Rattus norvegicus) (UniProt P31424); test: Positive allosteric modulation at rat mGluR5 expressed in HEK293 cells assessed as amplitude of response at 30 uM by calcium mobilization assay relative to glutamate; assay type: functional, cell-based
# How it was run: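 HEK293 cells stably expressing rat mGlu5 were used in a calcium mobilization assay. Test compound was given at 30 µM, and response amplitude is expressed as percent of the maximal response to 100 µM glutamate. Values are the average of three or more independent determinations.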
# [5] = Drug metabolism in human liver microsomes assessed as compound metabolized at 1 uM after 15 mins; assay type: ADME; conditions: read-out: Drug metabolism
# How it was run: (§2)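 Test compound at 1 µM was incubated for 15 min with liver microsomes (human for HLM, rat for RLM). Read-out was % of compound metabolized.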
# [6] = Drug metabolism in rat liver microsomes assessed as compound metabolized at 1 uM after 15 mins; assay type: ADME; conditions: read-out: Drug metabolism
# How it was run: as §2
# Sequence of Metabotropic glutamate receptor 5 (Rattus norvegicus) (P31424 21-1203 limits assumed): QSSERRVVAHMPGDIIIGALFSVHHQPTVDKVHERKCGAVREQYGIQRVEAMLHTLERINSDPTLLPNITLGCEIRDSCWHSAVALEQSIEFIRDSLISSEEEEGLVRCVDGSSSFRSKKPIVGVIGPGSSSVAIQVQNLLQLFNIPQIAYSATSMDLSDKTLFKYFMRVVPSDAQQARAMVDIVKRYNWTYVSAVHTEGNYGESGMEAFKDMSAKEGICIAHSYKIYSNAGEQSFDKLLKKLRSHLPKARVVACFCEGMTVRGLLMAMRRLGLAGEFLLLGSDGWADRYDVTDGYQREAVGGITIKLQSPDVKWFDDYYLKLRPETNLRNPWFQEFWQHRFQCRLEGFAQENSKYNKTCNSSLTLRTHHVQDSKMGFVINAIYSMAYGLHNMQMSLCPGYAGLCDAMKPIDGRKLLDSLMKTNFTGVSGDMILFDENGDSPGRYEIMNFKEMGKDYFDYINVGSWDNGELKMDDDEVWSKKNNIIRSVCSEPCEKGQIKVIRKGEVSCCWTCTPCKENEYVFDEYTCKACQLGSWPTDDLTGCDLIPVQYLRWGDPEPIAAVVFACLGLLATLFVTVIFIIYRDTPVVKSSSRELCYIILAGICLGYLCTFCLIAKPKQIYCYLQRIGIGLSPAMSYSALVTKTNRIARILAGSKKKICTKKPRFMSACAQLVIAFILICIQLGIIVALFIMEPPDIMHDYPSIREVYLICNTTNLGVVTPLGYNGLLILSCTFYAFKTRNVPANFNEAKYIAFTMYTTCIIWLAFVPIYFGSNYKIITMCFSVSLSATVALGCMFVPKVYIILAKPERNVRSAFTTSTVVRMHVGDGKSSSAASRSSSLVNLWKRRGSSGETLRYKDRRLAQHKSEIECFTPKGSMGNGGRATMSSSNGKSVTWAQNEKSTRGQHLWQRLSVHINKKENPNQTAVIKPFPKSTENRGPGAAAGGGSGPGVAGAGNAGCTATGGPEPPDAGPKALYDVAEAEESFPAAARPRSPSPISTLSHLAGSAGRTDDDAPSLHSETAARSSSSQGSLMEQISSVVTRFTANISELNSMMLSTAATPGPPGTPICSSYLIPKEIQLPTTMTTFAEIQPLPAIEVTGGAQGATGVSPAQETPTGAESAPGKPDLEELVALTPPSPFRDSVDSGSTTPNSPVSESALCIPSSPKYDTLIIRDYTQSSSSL
Structure (SMILES),IC50 [1] [nM],IC50 ([2]; read-out: pIC50 (converted)) [nM],EC50 [3] [nM],Emax [4] [%],"metabolised at 0.25 h, 1 µM [5] [%]","metabolised at 0.25 h, 1 µM [6] [%]",IC50 ([2]; read-out: IC50) [nM]
O=C1N(c2ccc(F)cc2)CCc2nc(COc3ccccc3)c(Cl)n21,133,132,,,,,
O=c1n(Cc2ccccc2)ccc2nc(COc3ccccc3)cn12,,,1590,93,,,
Cc1cccc(-n2ccc3nc(COc4ccccc4)cn3c2=O)n1,,,3580,64,,,
O=c1n(-c2ccc(F)cc2)ccc2nc(COc3cccc(F)c3)cn12,,,230,91,13,28,
Cc1nc(N2CCc3nc(COc4ccccc4)cn3C2=O)ccc1F,,,183,91,31,93,
O=c1n(-c2ccc(F)cc2)ccc2nc(COc3ccccc3)c(Cl)n12,5,,,,6,73,218
O=C1N(c2cccc(F)c2)CCc2nc(COc3ccccc3)cn21,,,218,82,20,78,
O=c1n(-c2ccc(F)cc2)ccc2nc(COc3ccc(F)cc3)cn12,,,375,85,11,29,
Cc1c(COc2ccccc2)nc2n1C(=O)N(c1ccc(F)cc1)CC2,529,525,,,21,46,
Cn1ccc2nc(COc3ccccc3)cn2c1=O,,,> 10000,67,,,
Cc1nc(-n2ccc3nc(COc4ccccc4)cn3c2=O)ccc1F,,,375,77,8,50,
O=c1n(-c2ccc(F)cn2)ccc2nc(COc3ccccc3)cn12,,,587,87,,,
CN(C)c1cccc(-n2ccc3nc(COc4ccccc4)cn3c2=O)n1,,,284,87,66,90,
Cc1ccc(-n2ccc3nc(COc4ccccc4)cn3c2=O)nc1,,,2000,84,,,
O=c1n(-c2ccc(F)c(F)c2)ccc2nc(COc3ccccc3)cn12,,,230,93,,,
Cc1cc(N2CCc3nc(COc4ccccc4)cn3C2=O)ncc1F,,,371,87,,,
Cc1cn(-c2ccc(F)cc2)c(=O)n2cc(COc3ccccc3)nc12,16,,,,36,71,1000
